Screens (PubChem BioAssay)
NPY-Y2 antag: NPY-Y2 (human) receptor antagonism | P49146 | NPY-Y2 expressing cells, antagonist mode | inhibition, % at 2.7 µM | hit rate 0.99% among 140,000 | AID 793; in the data active means inhibition above about 17%;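 further: 0% = vehicle with agonist challenge and 100% = reference antagonist with challenge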
Target sequence (P49146 whole entry, looked up): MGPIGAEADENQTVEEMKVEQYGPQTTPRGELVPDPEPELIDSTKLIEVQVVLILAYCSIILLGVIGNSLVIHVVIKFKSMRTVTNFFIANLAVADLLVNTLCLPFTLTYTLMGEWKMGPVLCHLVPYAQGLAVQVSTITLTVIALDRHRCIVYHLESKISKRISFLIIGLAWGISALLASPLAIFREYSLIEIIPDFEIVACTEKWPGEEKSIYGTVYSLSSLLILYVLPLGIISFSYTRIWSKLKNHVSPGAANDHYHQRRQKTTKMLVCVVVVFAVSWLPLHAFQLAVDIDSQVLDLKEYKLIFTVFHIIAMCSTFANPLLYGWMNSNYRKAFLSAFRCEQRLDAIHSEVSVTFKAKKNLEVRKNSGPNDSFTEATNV
EP2 mod: modulates human prostaglandin E2 receptor EP2 signaling | AID 940 | induction, % at 25 µM | P43116 | EP2-expressing cells, cAMP HTRF FRET, PGE2 co-stimulation | hit rate 0.83% among 260,000;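 active means compounds whose cAMP rise, as percent of the full-agonist control response, exceeds 60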;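 further: rat C6 glioma line stably carrying human EP2 under a CMV promoter; the protocol text gives 20 µM as final concentration; 100% = response of wells given 1 µM PGE2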
Target sequence (P43116 whole entry, looked up): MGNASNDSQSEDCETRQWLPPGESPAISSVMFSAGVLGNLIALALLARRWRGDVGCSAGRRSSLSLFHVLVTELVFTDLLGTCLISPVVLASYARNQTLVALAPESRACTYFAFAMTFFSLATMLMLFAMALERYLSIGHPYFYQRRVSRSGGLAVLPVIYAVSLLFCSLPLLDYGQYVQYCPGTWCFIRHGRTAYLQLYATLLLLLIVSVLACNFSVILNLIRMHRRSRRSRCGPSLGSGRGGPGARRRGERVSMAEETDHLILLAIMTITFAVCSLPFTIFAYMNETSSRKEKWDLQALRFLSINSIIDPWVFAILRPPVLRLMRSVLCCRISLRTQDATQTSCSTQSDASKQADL
NPY Y1 blocker: antagonists of human neuropeptide Y receptor Y1; P25929; HEK293-CNG Y1 cells, membrane potential fluorescence; NPY at EC95, then isoproterenol; inhibition, % at 3.6 µM; hit rate 1% among 200,000;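 active means inhibition above the campaign mean inhibition of all tested compounds plus 3 SD, cut at about 20% in these data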;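 further: 0% = DMSO wells given NPY plus isoproterenol and 100% = isoproterenol alone without NPY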
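Material: Y1- and CNG-channel-expressing HEK293 cells / Probe or stimulus: NPY 25 nM then isoproterenol 1 µM plus Ro 20-1724 25 µM / Doses: 3.6 µM single dose, DMSO 0.4% / Schedule: compound incubation 1 h at room temperature, readout 45 min post-stimulation / Signal: membrane potential fluorescence / Benchmarks: isoproterenol-only wells as full block versus NPY-plus-isoproterenol wells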
NPY-Y2 PAM-ag: human NPY-Y2 potentiation or agonism, primary screen; P49146; cells expressing NPY-Y2, potentiator/agonist read-out; activation, % at 3.6 µM; hit rate 0.45% among 220,000; in the data active means activation above about 27%;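 further: cells stimulated with NPY near EC25 plus isoproterenol at EC100; 0% = vehicle plus submaximal agonist and 100% = vehicle plus saturating agonist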
NPY-Y1 PAM-ag: potentiates or activates human NPY-Y1 receptor; NPY-Y1 expressing cells, potentiator/agonist activation; activation, % at 3.6 µM; hit rate 0.37% among 220,000; AID 1304; in the data active means activation above about 33%, passing the limit was not always enough;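 further: cells stimulated with NPY at EC10 then isoproterenol at EC100; 0% = low agonist plus stimulus and 100% = saturating agonist plus stimulus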
PGE2 EP2 inh: blocks the human prostaglandin E2 receptor EP2. inhibition, % at 25 µM. C6 glioma cells expressing human EP2, cAMP TR-FRET; cells stimulated with saturating PGE2. hit rate 0.52% among 260,000. P43116;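 active means percent inhibition above 40 after rounding to a whole number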;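 further: rat C6 glioma host cells with rolipram phosphodiesterase inhibitor present; the protocol text gives 20 µM as final concentration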
* = called active by the depositor; nt = not tested or not shown. This is a sample that favours compounds with a hit; in the whole collection about 2.8% have one here.

SMILES	NPY-Y2 antag	EP2 mod	NPY Y1 blocker	NPY-Y2 PAM-ag	NPY-Y1 PAM-ag	PGE2 EP2 inh
Cc1[nH]c2ccc(-c3nnc(SCC(=O)NCc4ccco4)n3Cc3ccccc3)cc2c1C	1.9	-49.1	-4.8	103.7*	111.8*	17.6
O=C(NC(=S)NCCN1CCOCC1)c1ccccc1Cl	1.8	64.3*	4.9	-8.2	4.2	7.1
Cc1ccc(C(C(=O)NC2CCCCC2)N(Cc2ccco2)C(=O)Cc2cccs2)cc1 (centres undefined)	nt	61.5*	nt	nt	nt	8.6
COCCOC(=O)C1=C(C)OC(N)=C(C#N)C1c1cc2ccc(C)c(C)c2[nH]c1=O (centres undefined)	nt	-51.1	nt	nt	nt	7.5
C[C@H]1[C@H](O)[C@@H](C)C=CC=CC=CC=CC=CC=CC=C[C@H](O[C@H]2O[C@@H](C)[C@H](O)[C@@H](N)[C@@H]2O)C[C@@H]2O[C@@](O)(C[C@@H](O)C[C@@H](O)[C@@H](O)CC[C@@H](O)C[C@@H](O)CC(=O)O[C@H]1C)C[C@H](O)[C@H]2C(=O)O	nt	-9.8	nt	nt	nt	42.5*
Cc1ccc2cc(C#N)c(SCCN3CCCCC3)nc2c1	nt	6.0	nt	nt	nt	16.6
Cc1nn(Cc2ccccc2Cl)c(C)c1C(=O)NC1=NCCS1	0.5	9.7	5.9	-4.7	-2.6	14.0
COc1ccc(CN(Cc2nc3ccccc3[nH]2)CC2CCCO2)cc1OC (centres undefined)	nt	31.4	nt	nt	nt	6.5
Cc1ccc(C(C(=O)NC2CCCC2)N(Cc2ccc3c(c2)OCO3)C(=O)Cc2cccs2)cc1 (centres undefined)	22.2*	59.8	14.7	8.7	-19.0	-2.5
Cc1ccc(C(=O)NC(=S)Nc2ccc(Oc3ccc(Cl)cc3)cc2)cc1	1.4	0.3	1.5	2.6	-10.2	5.2
OCCSc1ncnc2c1oc1ccccc12	-1.3	6.0	0.8	13.8	1.9	7.2
CC(C)c1cc(C(=O)N[C@H](Cn2nc(-c3cccs3)ccc2=O)C(C)C)on1	nt	10.6	nt	nt	nt	nt
COC(=O)C(C)(N)Cc1ccc(O)cc1 (centres undefined)	nt	10.2	nt	nt	nt	10.7
CCOc1ccc2[nH]c(=O)c(C(c3nnnn3CCOC)N3CCCCC3)cc2c1 (centres undefined)	nt	-4.3	nt	nt	nt	8.9
Oc1ccc(/C=C/c2nc(-c3ccccc3O)n(-c3ccccc3)n2)cc1	-0.8	64.7*	3.6	-13.6	-8.9	13.1
O=C(c1cc2c(s1)-c1ccccc1OC2)N1CCCC1	3.7	2.7	3.9	31.3*	42.4*	5.0
CCC[N+](CC#Cc1ccccc1)(CCC)CC(=O)c1ccc(Cl)cc1	19.1*	7.3	29.1*	2.7	1.3	8.1
COc1cccc2cc(C(=O)Nc3ccc(-n4cnnn4)c(C)c3)c(=O)oc12	nt	-25.7	nt	nt	nt	9.4
O=C(CSc1nnc(-c2ccccn2)n1Cc1ccco1)c1ccc(Cl)cc1	6.5	5.3	0.2	-6.5	-14.2	5.3
CCN(Cc1ccccc1)C(=O)C1CCN(CC2CC=CCC2)CC1 (centres undefined)	2.5	-24.4	5.7	-1.8	-10.8	5.2
Oc1ccc(NC(=S)N=Nc2c(O)[nH]c3ccc(Br)cc23)cc1	nt	-116.6	-8.2	11.8	17.2	46.4*
O=C(O)c1ccc(CNCc2ccccc2Cl)cc1	2.7	26.2	-1.3	16.5	2.1	10.3
O=C(CCCOc1ccc(Cl)cc1Cl)N/N=C/c1ccccc1	4.5	-82.5	16.1	-31.5	-54.0	2.1
O=C(COc1ccccc1Cl)Nc1ccc2c(c1)OCCO2	7.1	63.9*	6.7	10.2	12.6	18.4
CC1=CC(C)(C)n2c(O)c(N=N)c3c(C)ccc1c32	nt	81.8*	nt	-59.2	-30.7	10.9
SMILES	NPY-Y2 antag	EP2 mod	NPY Y1 blocker	NPY-Y2 PAM-ag	NPY-Y1 PAM-ag	PGE2 EP2 inh
Cc1cc(C(=O)CSc2nn3c(=O)c(C(C)(C)C)nnc3s2)c(C)n1-c1ccc(F)cc1	-0.3	27.4	15.5	-2.7	-1.9	44.3*
COc1ccc(NC(=O)CCCC2CCCCC2)cc1S(=O)(=O)N1CCCCC1	17.7*	2.0	29.2*	-6.9	-17.0	16.2
Cc1ccc(C(=O)N2C3CCC2CC(c2ccc(F)cc2)C3)c(=O)[nH]1 (centres undefined)	nt	-16.6	nt	nt	nt	nt
Cc1ccc(C(=O)N/C(=C\c2ccc(Br)cc2)c2nc(=S)[nH][nH]2)cc1	-4.6	-2.1	-14.1	21.1	47.4*	4.3
CC1(C)N=C(N)N=C(N)N1c1cccc(OCc2cccc(N)c2)c1	nt	-2.4	nt	nt	nt	53.9*
CCN(CC)CCNC(=O)c1ccc2c(c1NCCO)C(=O)c1ccccc1C2=O	nt	-58.7	nt	8.8	26.6	56.1*
COc1cc(C2C(C#N)=C(N)Oc3n[nH]c(C)c32)ccc1OCC(=O)Nc1ccc(C)cc1 (centres undefined)	nt	-97.6	nt	nt	nt	8.5
CCCCNc1nc(-c2ccccc2)cc(C(F)(F)F)c1C(N)=O	4.3	64.2*	-1.7	-0.3	13.7	11.8
Cc1cc(C)cc(NC(=S)NCc2ccc3c(c2)OCO3)c1	13.9	nt	30.3*	-52.2	-78.2	10.3
O=C1CCC(C2CCC(=O)N2)N1 (centres undefined)	nt	14.4	nt	nt	nt	9.6
CCN1C(=O)C(c2ccc(F)cc2)C2(CCN(C(=O)C(C)(C)C)CC2)C1=O (centres undefined)	nt	-5.9	nt	nt	nt	nt
N=c1n(CCN2CCCC2)c2ccccc2n1CC(O)c1ccco1 (centres undefined)	3.7	2.1	4.9	-4.3	-9.5	3.7
COc1ccc(-c2cc(-c3cc(F)ccc3O)[nH]n2)cc1OC	0.4	-64.7	-8.4	11.1	13.3	66.4*
CC1(C)N=C(N)N=C(N)N1c1cccc(CSc2ccccc2)c1	nt	19.6	nt	nt	nt	51.6*
O=C(CC1CCCCC1)OCn1nnc2ccccc2c1=O	1.4	30.3	0.2	102.5*	107.5*	24.6
COc1ccc2cc(CC(C#N)C(=O)Nc3ccc(F)cc3)c(=O)[nH]c2c1 (centres undefined)	nt	-43.8	nt	nt	nt	13.5
COc1ccc(-c2nnc(SC(C)C(=O)NCc3ccc4c(c3)OCO4)n2Cc2ccco2)cc1 (centres undefined)	51.0*	34.2	37.5*	-14.5	-2.8	6.8
Cc1cc(C)c2cc(C)c3nn(CC(=O)NCCCN4CCCC4=O)c(=O)n3c2c1	nt	-26.4	nt	nt	nt	nt
CCCCN(C)CCCNC(=O)c1cn(CC)c2ccc(S(=O)(=O)N3CCc4ccccc4C3)cc2c1=O	nt	-42.7	20.1	-22.2	-29.7	2.0
COc1ccc(C(=O)NCCCc2nc3ccccc3n2Cc2cc(C)ccc2C)cc1OC	-0.4	24.9	1.9	2.3	-6.2	15.4
O=C(NC1CCCCC1)C(c1ccco1)N(Cc1ccc2c(c1)OCO2)C(=O)Cc1cccs1 (centres undefined)	nt	87.0*	nt	nt	nt	9.7
Cc1ccc(-c2csc3nc4c5ccccc5c(NCCCN5CCOCC5)nn4c(=O)c23)cc1	nt	-25.9	-5.8	7.0	-4.6	17.6
O=C(N/C(=C/c1cccc(Br)c1)c1nc(=S)[nH][nH]1)c1ccccc1	-3.3	-0.8	-13.1	25.5*	51.2*	5.8
Cn1c(=S)n(/N=C/c2ccc3c(c2)OCO3)c2ccccc21	9.6	64.4*	8.8	-3.1	8.3	6.8
Cc1ccc(NC(=O)c2cc(N3C(=O)C=CC3=O)ccc2N2CCOCC2)cc1	nt	-71.7	-0.8	-3.5	-5.0	117.7*
CCCC(c1nnnn1C(C)(C)C)N(CCO)Cc1cc2cc3c(cc2[nH]c1=O)OCO3 (centres undefined)	nt	4.5	nt	nt	nt	7.5
